Consider 6 compounds from ChEMBL document CHEMBL4359929, “Piperidine and piperazine inhibitors of fatty acid amide hydrolase targeting excitotoxic pathology” (Bioorg Med Chem, 2019).

The half-life is the time needed for the level to fall by half in the phase considered. Broadly, the IC50 is the concentration that gives 50% inhibition.

The nature of series [1]: Stability in rat plasma assessed as half life. It counts as ADME, cell-free. The method, boiled down:
(§1)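 Stability assessed as half-life in human, rat and mouse plasma and gastric fluid, and in human, rat and mouse liver microsomal preparations.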

The target of series [2] is T1, Fatty-acid amide hydrolase 1 (Rattus norvegicus, UniProt P97612).
T1 sequence (P97612 whole entry): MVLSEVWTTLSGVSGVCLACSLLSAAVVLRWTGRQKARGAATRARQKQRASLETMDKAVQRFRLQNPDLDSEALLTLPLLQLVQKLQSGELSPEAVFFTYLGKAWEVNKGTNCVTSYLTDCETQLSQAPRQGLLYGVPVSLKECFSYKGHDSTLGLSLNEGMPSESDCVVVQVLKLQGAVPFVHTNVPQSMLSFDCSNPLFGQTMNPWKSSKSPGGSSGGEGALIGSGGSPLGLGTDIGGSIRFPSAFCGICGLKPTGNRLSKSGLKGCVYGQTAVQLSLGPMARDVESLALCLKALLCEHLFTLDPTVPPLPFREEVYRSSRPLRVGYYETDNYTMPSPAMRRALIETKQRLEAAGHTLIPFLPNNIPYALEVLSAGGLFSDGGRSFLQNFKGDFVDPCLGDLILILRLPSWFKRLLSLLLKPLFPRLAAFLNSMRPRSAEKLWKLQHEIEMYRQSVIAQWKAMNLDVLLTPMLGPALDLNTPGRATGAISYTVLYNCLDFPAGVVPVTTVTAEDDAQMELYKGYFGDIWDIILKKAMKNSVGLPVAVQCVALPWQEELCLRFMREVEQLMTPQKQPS
The experiment in a line: Inhibition of rat recombinant His/GST-tagged FAAH expressed in Escherichia coli cells using AAMCA as substrate incubated for 15 mins followed by substrate addition and measured after every 20 mins for 4 hrs by fluorescence based assay. In short, it runs like this:
(§2)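 Fluorescent enzyme assay in throughput format. Human recombinant FAAH or purified rat FAAH used arachidonoyl 7-amino-4-methylcoumarin amide as substrate; human recombinant MGL was run by a similar fluorometric procedure.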

Series [3] concerns the target Cannabinoid receptor 2 (Homo sapiens) (UniProt P34972). Put plainly: Displacement of [3H]CP55940 from human CB2 receptor expressed in HEK293 cells by competition-equilibrium binding analysis. It counts as cell-based. In short, it runs like this: (§3)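 HEK293 cell membranes expressing mouse or human CB2; competition-equilibrium binding against [3H]CP-55,940.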
For orientation: Loss of bound radioactivity is the signal in a displacement assay; it reports binding, not function.

A short description of series [4]: Stability in human plasma assessed as half life. It counts as ADME, cell-free. In short, it runs like this: as §1
Series [5] can be described thus: Selectivity ratio of IC50 for human recombinant His-tagged MGL expressed in Escherichia coli BL21 DE3 cells to IC50 for rat recombinant His/GST-tagged FAAH expressed in Escherichia coli cells by fluorescence based assay.
The species entered for series [6] is Homo sapiens. Put plainly: Selectivity ratio of IC50 for human full length ABHD6 expressed in Escherichia coli cells to IC50 for human recombinant MBP-tagged FAAH expressed in Escherichia coli cells by fluorescence based assay.
For series [7], the target named is Cannabinoid receptor 1 (Rattus norvegicus) (UniProt P20272). Put plainly: Displacement of [3H]CP55940 from CB1 receptor in rat brain by competition-equilibrium binding analysis. Format: tissue-based. The method, boiled down:
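Rat brain membranes as CB1 source; competition-equilibrium binding against [3H]CP-55,940.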
Target sequence in this assay (P20272 whole entry): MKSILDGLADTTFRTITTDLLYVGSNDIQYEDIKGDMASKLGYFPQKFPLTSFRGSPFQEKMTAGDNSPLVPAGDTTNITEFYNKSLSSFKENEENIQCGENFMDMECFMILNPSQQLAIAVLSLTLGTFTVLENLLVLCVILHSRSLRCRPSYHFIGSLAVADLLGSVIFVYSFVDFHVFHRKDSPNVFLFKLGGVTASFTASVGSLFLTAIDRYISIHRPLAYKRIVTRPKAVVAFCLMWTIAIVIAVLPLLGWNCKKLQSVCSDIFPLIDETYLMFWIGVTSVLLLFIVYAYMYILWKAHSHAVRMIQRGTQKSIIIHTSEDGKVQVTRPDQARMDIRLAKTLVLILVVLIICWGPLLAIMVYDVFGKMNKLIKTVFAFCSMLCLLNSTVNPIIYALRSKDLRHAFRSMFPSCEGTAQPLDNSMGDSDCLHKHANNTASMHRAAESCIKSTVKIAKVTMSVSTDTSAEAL

Series [8] is described as follows: Stability in rat liver microsomes assessed as half life. It counts as ADME, Microsome. The method, boiled down: as §1
On the technique in general: Liver microsomes are a subcellular fraction often used to study metabolism.

Series [9] in a line: Stability in mouse gastric fluid assessed as half life. It counts as ADME, tissue-based, Gastric juice. In short, it runs like this:
as §1

Series [10] in a line: Stability in human gastric fluid assessed as half life. It counts as ADME, tissue-based, Gastric juice. In short, it runs like this:
as §1

The next series has as its target T2, Monoglyceride lipase (Homo sapiens, UniProt Q99685).
T2 sequence (Q99685 whole entry): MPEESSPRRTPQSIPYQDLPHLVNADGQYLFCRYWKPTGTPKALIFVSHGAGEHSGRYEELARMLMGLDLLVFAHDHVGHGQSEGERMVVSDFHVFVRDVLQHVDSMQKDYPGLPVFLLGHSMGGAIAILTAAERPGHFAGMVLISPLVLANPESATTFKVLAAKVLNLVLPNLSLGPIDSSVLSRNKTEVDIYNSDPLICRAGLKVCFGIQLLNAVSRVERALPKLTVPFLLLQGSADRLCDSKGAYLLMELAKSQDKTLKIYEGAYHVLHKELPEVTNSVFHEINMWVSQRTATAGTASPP
Put plainly: Inhibition of human recombinant His-tagged MGL expressed in Escherichia coli BL21 DE3 cells using AHMMCE as substrate preincubated with enzyme for 15 mins followed by substrate addition and measured after every 15 mins for 3 hrs by fluorescence based assay. The method, boiled down: as §2

The target of series [11] is T3, Fatty-acid amide hydrolase 1 (Homo sapiens, UniProt O00519).
T3 sequence (O00519 whole entry): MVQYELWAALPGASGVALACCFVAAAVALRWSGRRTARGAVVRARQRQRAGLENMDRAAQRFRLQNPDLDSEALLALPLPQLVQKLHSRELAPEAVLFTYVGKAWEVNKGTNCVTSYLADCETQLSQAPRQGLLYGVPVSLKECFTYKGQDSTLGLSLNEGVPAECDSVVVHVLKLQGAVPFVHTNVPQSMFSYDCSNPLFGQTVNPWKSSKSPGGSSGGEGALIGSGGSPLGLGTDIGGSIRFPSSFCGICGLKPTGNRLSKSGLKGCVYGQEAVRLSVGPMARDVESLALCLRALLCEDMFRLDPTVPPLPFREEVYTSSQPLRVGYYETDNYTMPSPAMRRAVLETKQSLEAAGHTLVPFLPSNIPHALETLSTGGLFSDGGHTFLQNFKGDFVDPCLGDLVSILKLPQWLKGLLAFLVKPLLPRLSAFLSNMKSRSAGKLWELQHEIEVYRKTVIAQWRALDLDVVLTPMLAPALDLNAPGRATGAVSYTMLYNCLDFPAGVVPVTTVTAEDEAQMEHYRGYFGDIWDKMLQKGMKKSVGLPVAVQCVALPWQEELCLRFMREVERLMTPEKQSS
Put plainly: Inhibition of human recombinant MBP-tagged FAAH expressed in Escherichia coli cells using AAMCA as substrate incubated for 15 mins followed by substrate addition and measured after every 20 mins for 4 hrs by fluorescence based assay. The method, boiled down: as §2

The target of series [12] is Cannabinoid receptor 2 (Mus musculus) (UniProt P47936). The experiment in a line: Displacement of [3H]CP55940 from mouse CB2 receptor expressed in HEK293 cells by competition-equilibrium binding analysis. It counts as cell-based. The method, boiled down: as §3
The nature of series [13]: Stability in mouse plasma assessed as half life. Format: ADME, cell-free. In short, it runs like this:
as §1

The nature of series [14]: Stability in rat gastric fluid assessed as half life. Format: ADME, tissue-based, Gastric juice. In short, it runs like this:
as §1

For series [15], the species on record is Homo sapiens. The experiment in a line: Selectivity ratio of IC50 for human recombinant His-tagged MGL expressed in Escherichia coli BL21 DE3 cells to IC50 for human recombinant MBP-tagged FAAH expressed in Escherichia coli cells by fluorescence based assay.
Series [16] in a line: Stability in human liver microsomes assessed as half life. It counts as ADME, Microsome. The method, boiled down: as §1
Series [17] in a line: Selectivity ratio of IC50 for human full length ABHD6 expressed in Escherichia coli cells to IC50 for rat recombinant His/GST-tagged FAAH expressed in Escherichia coli cells by fluorescence based assay.
Series [18] is described as follows: Stability in mouse liver microsomes assessed as half life. It counts as ADME, Microsome. The method, boiled down:
as §1

In series [19] the target is Cannabinoid receptor 1 (Rattus norvegicus) (UniProt P20272). Put plainly: Displacement of [3H]CP55940 from CB1 receptor in rat brain by competition-equilibrium binding analysis.
Target sequence in this assay (P20272 whole entry, looked up): as the sequence (P20272 whole entry) above

SMILES strings stand for the structures. Activity calls are given as the source filed them.

Sequence of Cannabinoid receptor 2 (Homo sapiens) (P34972 whole entry): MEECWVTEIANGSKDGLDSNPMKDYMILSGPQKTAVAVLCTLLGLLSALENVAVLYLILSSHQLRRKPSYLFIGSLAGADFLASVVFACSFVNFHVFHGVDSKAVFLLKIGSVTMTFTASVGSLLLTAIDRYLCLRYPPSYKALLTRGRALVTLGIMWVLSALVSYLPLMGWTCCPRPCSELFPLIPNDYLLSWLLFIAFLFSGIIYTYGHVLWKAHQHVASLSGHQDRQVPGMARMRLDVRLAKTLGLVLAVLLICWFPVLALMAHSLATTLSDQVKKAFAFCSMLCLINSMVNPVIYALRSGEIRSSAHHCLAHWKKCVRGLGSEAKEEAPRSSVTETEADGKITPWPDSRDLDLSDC
Sequence of Cannabinoid receptor 2 (Mus musculus) (P47936 whole entry): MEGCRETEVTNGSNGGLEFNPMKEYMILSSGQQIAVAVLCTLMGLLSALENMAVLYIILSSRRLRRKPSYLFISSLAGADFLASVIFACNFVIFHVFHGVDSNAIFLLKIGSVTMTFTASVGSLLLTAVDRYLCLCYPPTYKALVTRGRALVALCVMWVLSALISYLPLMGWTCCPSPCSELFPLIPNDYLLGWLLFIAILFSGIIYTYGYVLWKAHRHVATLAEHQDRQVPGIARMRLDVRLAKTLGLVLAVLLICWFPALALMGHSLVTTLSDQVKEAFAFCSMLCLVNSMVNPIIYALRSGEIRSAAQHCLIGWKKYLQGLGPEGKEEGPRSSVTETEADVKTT

In the case of `C[C@@H]1CN(c2ccccc2)CCN1C(=O)Oc1cccc(N2CCS(=O)(=O)CC2)c1`, the half-life in series [1] was > 60 min; in series [4], > 60 min; in series [8], 15 to 25 min; in series [9], > 60 min; in [10], > 60 min; in series [13], > 60 min. Moreover, the half-life in series [14] is > 60 min; in [16], 15 to 25 min; in series [18], 15 to 25 min. The results for the IC50 (in series [2]; at Monoglyceride lipase; in series [11]) were 5.7 nM, > 1000 nM and 17.7 nM, respectively. Further, the result in [3], in [7], in series [12] and in [19] was inactive. Moreover, the Ratio IC50 (in series [5]; in the series filed under Homo sapiens [6]; in the series filed under Homo sapiens [15]; in [17]) was > 1000 in each case.

As to `COc1ccc(C2CCN(C(=O)Oc3cccc(N4CCS(=O)(=O)CC4)c3)CC2)cc1`, the half-life in [1] was > 60 min; in [4], > 60 min; in [8] it was 15 to 25 min; in series [9] it was > 60 min; in series [10] it was > 60 min; in series [13], > 60 min. The results for the half-life in series [14], in [16] and in series [18] were > 60 min, 15 to 25 min and 15 to 25 min, respectively. The results for the IC50 (in series [2]; on Monoglyceride lipase; in [11]) were 2.61 nM, > 1000 nM and 6.3 nM, respectively. The result in [3], in [7], in [12] and in series [19] was inactive. Also, the Ratio IC50 (in series [5]; in the series listed under Homo sapiens [6]; in the series listed under Homo sapiens [15]; in [17]) was > 1000 each time.

`O=C(Oc1cccc(N2CCS(=O)(=O)CC2)c1)N1CCN(c2ccccc2)CC1`: the half-life was > 60 min in series [1]; > 60 min in series [4]; 15 to 25 min in series [8]; > 60 min in [9]; > 60 min in series [10]; > 60 min in series [13]. Further, the half-life in series [14] was > 60 min; in series [16] it was 15 to 25 min; in series [18], 15 to 25 min. The IC50 in series [2] was 8 nM; on Monoglyceride lipase it was > 1000 nM; in series [11], 15 nM. The result in series [3], in series [7], in [12] and in [19] was inactive. The Ratio IC50 (in [5]; in the series filed under Homo sapiens [6]; in the series listed under Homo sapiens [15]; in series [17]) was > 1000 throughout.

Regarding `N#Cc1ccc(C2CCN(C(=O)Oc3cccc(N4CCS(=O)(=O)CC4)c3)CC2)cc1`, the half-life was > 60 min in series [1]; > 60 min in series [4]; 15 to 25 min in series [8]; > 60 min in [9]; > 60 min in [10]; > 60 min in [13]. Moreover, the values for the half-life in series [14], in series [16] and in [18] were > 60 min, 15 to 25 min and 15 to 25 min, respectively. The IC50 in series [2] was 9.9 nM; at Monoglyceride lipase it was > 1000 nM; in series [11] it was 22.7 nM. The outcome in [3], in series [7], in series [12] and in series [19] was inactive. For the same compound, the Ratio IC50 (in series [5]; in the series filed under Homo sapiens [6]; in the series listed under Homo sapiens [15]; in series [17]) was > 1000 throughout.

On to `O=C(Oc1cccc(N2CCS(=O)(=O)CC2)c1)N1CCN(Cc2cccc(-c3ccccc3)c2)CC1`, for which the half-life is > 60 min in series [1]; > 60 min in series [4]; 15 to 25 min in [8]; > 60 min in series [9]; > 60 min in [10]; > 60 min in series [13]. Also, the results for the half-life in [14], in series [16] and in series [18] were > 60 min, 15 to 25 min and 15 to 25 min, respectively. For the same compound, the IC50 is 2.1 nM in series [2], > 1000 nM at Monoglyceride lipase and 1.9 nM in series [11]. Further, the outcome in series [3], in [7], in [12] and in series [19] was inactive. Besides, the Ratio IC50 (in [5]; in the series filed under Homo sapiens [6]; in the series filed under Homo sapiens [15]; in [17]) was > 1000 in each case.

Consider `COc1ccc(N2CCN(C(=O)Oc3cccc(N4CCS(=O)(=O)CC4)c3)[C@H](C)C2)cc1`, for which the half-life in [1] was > 60 min; in [4], > 60 min; in series [8], 15 to 25 min; in series [9], > 60 min; in series [10], > 60 min; in series [13] it was > 60 min. The values for the half-life in series [14], in [16] and in series [18] were > 60 min, 15 to 25 min and 15 to 25 min, respectively. Besides, the IC50 is 7.4 nM in series [2], > 1000 nM on Monoglyceride lipase and 11.1 nM in [11]. Also, the outcome in series [3], in [7], in [12] and in series [19] was inactive. Also, the Ratio IC50 (in series [5]; in the series filed under Homo sapiens [6]; in the series listed under Homo sapiens [15]; in [17]) was > 1000 each time.
